# Mdm2 MdmX PPI – disrupts the human Mdm2-MdmX interaction | O15151+Q00987 | SaOS-2 split-luciferase Mdm2/MdmX complementation, luminescence | inhibition, % at 8 µM | 330,000 compounds, 3% hits | AID 485346;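 active = inhibition of at least 50% at 8 µM in the primary screen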
# Target sequence (O15151 whole entry, looked up): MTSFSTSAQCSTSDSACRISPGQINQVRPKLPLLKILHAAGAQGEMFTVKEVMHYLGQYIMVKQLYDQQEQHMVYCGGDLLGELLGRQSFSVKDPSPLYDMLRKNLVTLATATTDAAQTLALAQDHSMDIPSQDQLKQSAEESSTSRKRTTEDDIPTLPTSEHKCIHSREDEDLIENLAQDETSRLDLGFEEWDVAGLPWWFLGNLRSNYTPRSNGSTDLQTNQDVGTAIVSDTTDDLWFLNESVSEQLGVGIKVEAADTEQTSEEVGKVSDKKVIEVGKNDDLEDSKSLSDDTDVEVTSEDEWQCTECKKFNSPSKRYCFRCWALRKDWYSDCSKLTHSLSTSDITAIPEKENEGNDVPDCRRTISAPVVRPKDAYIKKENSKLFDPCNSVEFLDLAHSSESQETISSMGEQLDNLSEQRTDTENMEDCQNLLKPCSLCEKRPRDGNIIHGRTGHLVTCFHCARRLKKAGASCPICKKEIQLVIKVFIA
# Target sequence (Q00987 whole entry, looked up): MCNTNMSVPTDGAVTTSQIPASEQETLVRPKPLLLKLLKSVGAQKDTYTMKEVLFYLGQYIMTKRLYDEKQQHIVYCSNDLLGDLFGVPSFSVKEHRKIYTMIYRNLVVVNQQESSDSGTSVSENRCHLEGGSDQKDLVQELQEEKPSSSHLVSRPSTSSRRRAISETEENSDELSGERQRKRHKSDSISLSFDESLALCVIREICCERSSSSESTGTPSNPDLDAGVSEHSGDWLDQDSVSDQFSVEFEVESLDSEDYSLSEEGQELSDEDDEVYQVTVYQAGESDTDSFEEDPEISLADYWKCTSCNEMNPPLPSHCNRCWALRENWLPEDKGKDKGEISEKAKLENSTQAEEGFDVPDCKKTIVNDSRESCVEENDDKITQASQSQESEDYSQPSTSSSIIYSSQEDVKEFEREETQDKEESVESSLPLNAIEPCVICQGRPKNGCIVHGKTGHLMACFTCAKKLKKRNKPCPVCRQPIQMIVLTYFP
# Lmaj promast – inhibitors of Leishmania major promastigote growth. 200,000 compounds, 9% hits. inhibition, % at 10 µM. Leishmania major promastigotes, resazurin fluorescence viability; in the data active = inhibition above about 50%;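 note: promastigotes grown with compound for 44 hours at 28 °C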
# Beta cell apopt – blocks beta cell apoptosis | INS-1E cytokine-induced death, ATP luminescence, 48 h; percent of positive-control rescue, neutral wells zero | protection from apoptosis, % (concentration not given with the values) | 300,000 compounds, 0.8% hits;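 active = Every replicate reaches about 75%, or at least half do and their mean reaches it too, limit read from the data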;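 note: higher means more ATP so stronger rescue from cytokine killing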
# T cruzi inh – blocks replication of Trypanosoma cruzi. inhibition, % (test concentration not listed). 300,000 compounds, 1.4% hits. AID 1885. T. cruzi beta-gal in NIH3T3, luminescence, 90 h;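 active = mean inhibition across valid replicates above about 55%, limit read from the data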;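 note: signal also drops with host cell toxicity which is not excluded here; higher percent means less beta-gal luminescence so fewer parasites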
#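 Assay system: NIH/3T3 host cells with β-galactosidase reporter T. cruzi; input: 5,000 host fibroblasts per well; compound: single 50 nL compound addition per well in DMSO; timing: ≥90 h infection period, 3 h prior cell attachment; measured by: GalScreen β-gal luminescence, detergent lysis, 60 min; evaluation: percent inhibition of parasite-derived β-gal signal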
# SKKanGAS inh – inhibitors of SKKanGAS S. pyogenes growth in kanamycin (SK-promoter or general growth effect); inhibition, % at 7.5 µM; BacTiter-Glo, 6 h; 300,000 compounds, 1.3% hits;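 active = mean replicate score, as percent of positive control median, at least 50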;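 note: strain carries kanamycin resistance gene driven by streptokinase promoter and grows in 40 µg/ml kanamycin; loss of luminescence reflects streptokinase promoter inhibition or plain growth inhibition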
# CSC inhib – blocks cancer stem cells | 300,000 compounds, 1.1% hits | inhibition, % at 7.5 µM | cancer stem cell-like cells viability, luminescence; in the data active = inhibition above about 75%; tested in HMLE shEcad cells
# Mdm2 MdmX conf – human Mdm2/MdmX binding inhibition, confirmed | shares compounds with Mdm2 MdmX PPI | luminescent assay | inhibition, % at 8 µM | 10,000 compounds, 55% hits | AID 489028; in the data active = inhibition above about 40%
# FLuc counter – counter-screen for Mdm2/MdmX inhibitors: full-length luciferase. shares compounds with Mdm2 MdmX PPI. SaOS-2 full-length luciferase counterscreen, luminescence. inhibition, % at 8 µM. 6,200 compounds, 77% hits. AID 504607;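 active = mean inhibition at 8 µM reaching about 37%, which flags the compound as non-specific, limit read from the data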;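 note: p53-null SaOS-2 cells with luciferase driven by a doxycycline-inducible promoter; compound on cells about two nights before reading with doxycycline added after day one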
# Numbers stand for hits; - = inactive; ? = inconclusive; . = no result given. In the library only some 9.4% were active in any assay of this set; here they are far more common.
SMILES,Mdm2 MdmX PPI,Lmaj promast,Beta cell apopt,T cruzi inh,SKKanGAS inh,CSC inhib,Mdm2 MdmX conf,FLuc counter
Cn1c(=O)c(C(=O)Nc2ccccn2)c(O)c2ccccc21,66.7,-,-,-,-,-,60.4,-
CCOc1ccccc1N(C)C(=O)c1sc2ncn(CC(=O)N3CCCCC3C)c(=O)c2c1C (stereo not given),-,.,-,-,-,.,.,.
CCN(CC)S(=O)(=O)c1ccc(N/N=C(\C)c2ccc(OC)cc2O)nc1,57,.,97,-,82,-,-,.
Nc1nnc(SCC(=O)OCC(=O)Nc2ccccc2)s1,-,-,-,-,-,-,.,.
CC(C)N(C(=O)[C@H]1C[C@H](CC(=O)NCc2cccc(C(F)(F)F)c2)C(=O)N2CCc3c([nH]c4ccc(Cl)cc34)[C@]12C)C(C)C,94.8,.,.,.,.,.,40.5,81.3
Cc1ccc(SCc2c(C(=O)N/N=C/c3ccoc3)nnn2-c2nonc2N)cc1,-,.,-,-,-,-,.,.
NNC(=O)c1ccc(N2CCc3ccccc32)c([N+](=O)[O-])c1,-,-,-,-,-,-,.,.
Cc1ccc(OCCN2CCN(CC(O)Cn3c4ccccc4c4ccccc43)CC2)cc1 (stereo not given),85,77,-,-,-,90,-,.
CC(=O)OCC1OC(OCc2cn(C[C@H]3CC[C@H](Cn4cc(COC5OC(COC(C)=O)C(OC(C)=O)C(OC(C)=O)C5OC(C)=O)nn4)O3)nn2)C(OC(C)=O)C(OC(C)=O)C1OC(C)=O (stereo not given in full),-,.,-,-,-,-,.,.
Cc1ccc(S(=O)(=O)N2CCN(CC(=O)N/N=C\c3ccc(Cl)c([N+](=O)[O-])c3)CC2)cc1,64,-,-,-,-,-,-,.
COc1ccc(Nc2nc(-c3cccs3)cs2)c(OC)c1,-,-,-,-,-,-,.,.
Cc1ccc(C)c(-c2nnc(NC(=O)Cc3ccc(F)cc3)o2)c1,52,.,-,-,-,-,-,.
N/C(=N\OC(=O)c1cccc2ccccc12)c1ccncc1,51,.,-,-,-,-,-,.
O=C1NCCn2ccc(=O)cc21,-,.,-,-,-,-,.,.
Cc1ccc(OCc2cc(C(=O)NC3CCCCC3)no2)cn1,-,.,.,-,-,.,.,.
COc1cccc(-n2nc(C#N)c(Cl)cc2=O)c1,100,100,.,-,-,.,100,51
Cc1ccc(NC(=O)Cn2nnc(C(=O)NCCc3ccccc3)c2N)c(C)c1,61,.,.,-,-,-,-,.
CCOC(=O)C1=C(C)N=C2c3ccccc3C(=O)C2C1c1ccc(C)cc1 (stereo not given),-,-,.,-,-,-,.,.
Cc1cccc(NC(=O)CNC(=O)Cn2ncc(Cl)c(Cl)c2=O)c1C,100.2,.,-,.,.,-,56.0,51.9
COc1ccc(C(=O)Nc2cccc(/C(C)=N/NC(=O)c3ccc([N+](=O)[O-])c(C)c3)c2)cc1OC,55.6,-,-,-,-,-,-,.
COc1ccc(-c2cn(CCO)nc2-c2ccc(OC)cc2)cc1,-,.,-,-,-,-,.,.
COc1ccc(C(=O)c2ccc(OC)cc2OC)cc1,-,.,-,-,-,?,.,.
Cc1ccccc1Cc1c(C)nc2c(C(=O)NCc3ccc4c(c3)OCO4)cnn2c1C,-,-,-,-,-,-,.,.
Cc1ccc(S(=O)(=O)N2CCCCC2)cc1NC(=O)CSc1nncn1-c1ccccc1,-,-,-,-,-,-,.,.
CC(=O)c1nn(-c2cccc(Br)c2)cc1C(=O)c1ccc(Cl)cc1,52.6,-,-,-,-,-,-,.
SMILES,Mdm2 MdmX PPI,Lmaj promast,Beta cell apopt,T cruzi inh,SKKanGAS inh,CSC inhib,Mdm2 MdmX conf,FLuc counter
CCCc1nc(SCC(=O)N2CCC(Cc3ccccc3)CC2)c2c(=O)n(C)c(=O)n(C)c2n1,60,-,-,-,-,-,42,79
COc1cccc(/C=N/Nc2cc(N3CCOCC3)ncn2)c1O,73,.,88,-,99,-,61,63
Cc1ccc(C(=O)O/N=C(\N)Cc2ccc([N+](=O)[O-])cc2)c(Cl)c1,90,.,-,-,-,-,60,43
COc1ccc(OC)c2sc(NC(=O)CCS(=O)(=O)c3ccccc3)nc12,98.1,-,-,-,-,109.4,76.7,-
Cc1cccc(OCC(=O)NCC(=O)N/N=C/c2cc(Br)cc(Br)c2O)c1,56,.,-,-,61,-,77,-
OC(COc1ccc(OCC(O)CN2CCCCCC2)cc1)CN1CCCCCC1 (stereo not given),-,-,-,-,-,-,.,.
CCOc1cc(CNc2ccc3c(c2)OCCO3)cc(Br)c1OCC,73.3,-,-,-,-,-,69.5,61.8
Cc1cc(C)n2nc(C(=O)Nc3ccc4c(c3)OCCO4)nc2n1,-,.,-,.,.,-,.,.
O=C(O)c1cccc2c1C(=O)c1cccc3snc-2c13,-,.,-,-,-,-,.,.
O=C(CSc1cccs1)Nc1ccc2ccccc2c1,-,-,-,-,-,-,.,.
Cc1sc(NC(=O)c2ccco2)c(C(c2cccnc2)N2CCC(C)CC2)c1C (stereo not given),74,91,-,72,-,-,76,77
COC(C[C@@H]1O[C@H]1C(=O)COCc1ccccc1)OC,-,.,-,-,-,-,.,.
CCOc1cc(/C=C\[N+](=O)[O-])ccc1OCC(=O)N1CCOCC1,-,-,-,-,-,-,.,.
COc1cc(C2NC(=S)NC(c3ccccc3)=C2C(C)=O)cc(Cl)c1OCC(=O)O (stereo not given),-,-,-,-,-,-,.,.
COc1ccc(NS(=O)(=O)c2cc(NC(=O)CCSc3ccccc3)ccc2OC)cc1,-,-,-,-,-,-,.,.
O=C(NCc1ccccc1)C1=C[C@@H](c2csc3ccccc23)C[C@@H](OCc2ccc(CO)cc2)O1,72,74,123,-,-,-,-,.
COc1ccc(OC)c2sc(N(CCN(C)C)C(=O)/C=C/c3cccs3)nc12,97.2,.,-,-,-,-,100.1,-
COc1ccc(S(=O)(=O)c2cnc3ccc(OC)cc3c2N2CCC3(CC2)OCCO3)cc1,-,-,-,-,-,-,.,.
COc1ccc2[nH]c3c(c2c1)CC(C)NC3=O (stereo not given),78,.,-,-,-,-,74,-
Cc1cc(=O)nc2c3ccccc3n(CC(=O)Nc3ccccc3Br)n12,-,.,-,-,-,-,.,.
CNC(=S)NNC(=O)c1sccc1OCc1ccc(Cl)cc1Cl,-,-,-,-,-,-,.,.
Cc1cccn2c(=O)c3cc(C(=O)NCCc4ccccc4)c(=N)n(Cc4ccco4)c3nc12,100.5,.,-,-,-,-,92.2,-
FC(F)(F)c1cc(-c2ccco2)nc(-n2cnc3ccccc32)n1,-,-,-,-,-,-,.,.
O=C(CN(c1ccccc1)S(=O)(=O)c1ccccc1[N+](=O)[O-])N1CCCC1,-,.,-,-,-,-,.,.
CC(=O)Nc1ccc(C(=O)CCl)cc1,67,.,-,.,.,-,-,.
Cc1ccc(C)c(NC(=O)C2CCCN(S(=O)(=O)c3c(C)nn(C)c3C)C2)c1 (stereo not given),-,.,-,-,-,-,.,.
CCOC(=O)N1CCN(C(=O)c2ccccc2N(Cc2ccccc2)S(=O)(=O)c2ccccc2)CC1,-,.,.,-,-,-,.,.
